Structures are written as SMILES.

A short description of the data set: Toxicity liver stage against HepG2, at 10uM. The data set is classed as cell-based. The arrangement: test concentration 10 uM, cell line HepG2-A16-CD81EGFP. The following applies: human, HepG2-A16-CD81EGFP cells; read-out: INHIBITION
Put shortly: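 Uninfected HepG2-A16-CD81EGFP cells, 3 × 10^3 per well, 1536-well, plated on prespotted compound at 10 μM final, parasite-free screening media added to match infected plates; puromycin 10 μM positive, DMSO 0.5% negative; run in parallel with 48 h PbLuc assay at 37 °C, 5% CO2; viability by CellTiter-Glo luminescence, normalized to controls.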

Consider `NCC1CCC(C(NC(=O)CC2CCCCC2)c2ccccn2)CC1` (stereo not drawn), for which the cytotoxicity at 10 µM is -7.19%. The result for `NC(=O)CN(C(=O)c1c[nH]c2ncccc12)C1CCCC1` reads 0.441%; that for `CC1CCC(NC(=O)c2nn(C)cc2Br)CC1` (stereo not drawn), -3.76%. The result for `CCCOc1ccc(NC(=O)NCCC(=O)N(C)C)cc1Cl` reads -10.9%. As to `O=C(c1ccc2c(c1)OCO2)N1CCCC(n2cccn2)C1` (stereo not drawn), the cytotoxicity at 10 µM was -8.4%. In the case of `Cc1cc(CNC(=O)NC(C)(CO)C2CC2)c(C)s1` (stereo not drawn), the cytotoxicity at 10 µM came to 3.46%. On to `CC(C(=O)N1CCOCC1)n1cc(Br)cn1` (stereo not drawn), for which the cytotoxicity at 10 µM stood at 14.1%. As to `COCC(=O)N1CCCN(c2ncnc3c2CCNCC3)CC1`, the cytotoxicity at 10 µM was found to be 8.93%. Regarding `CC(C)Cn1ncc(C(=O)NS(=O)(=O)C2CCCC2)c1C1CC1`, the cytotoxicity at 10 µM was -9.97%. The result for `O=C(c1cccc2ncccc12)N1CCCN(c2cccnn2)CC1` reads -2.08%; that for `CCN(CC)CCC(=O)N1CCc2c(nc(N(C)C)nc2N(C)C)C1`, -14.4%; that for `O=C(NCc1cccnc1N1CCCCC1)c1ccc2[nH]nnc2c1`, -1.19%.

Take `O=C(NCC(F)(F)F)C1CN(C(=O)c2cnccn2)C1`: the cytotoxicity at 10 µM came out at 2.24%. Regarding `CC(C)N(C)Cc1cncc2c1CCN(Cc1cccs1)C2`, the cytotoxicity at 10 µM is -112%. On to `Cc1csc(CCNc2ccc(C#N)cc2F)n1`, for which the cytotoxicity at 10 µM turned out to be 2.17%. `CNC(=O)Cn1ccc2ccc(NC(=O)C(C)C)cc21`: the cytotoxicity at 10 µM was 0.153%. Turning to `Cc1nc(CN2CCCC2c2[nH]ncc2C(=O)N(C)C)cs1` (stereo not drawn), the cytotoxicity at 10 µM was -0.722%.

For the compound `Cc1nc(-c2cccc(N3CCC(N[C@@H]4CCOC4)CC3)c2)cs1`, the cytotoxicity at 10 µM was -8.16%. With `Nc1nc2c(c(NC(Cn3cccn3)c3ccccc3)n1)CCNCC2` (stereo not drawn), the cytotoxicity at 10 µM was -12.3%. The result for `CCn1cc(S(=O)(=O)NC2(CN3CCOCC3)CCCCC2)c(C)n1` reads 1.88%.

As to `Cc1cc(C)c(CNC(=O)NCCCNc2ccccn2)c(=O)[nH]1`, the cytotoxicity at 10 µM is -43%. As to `C[C@@H]1CN(C(=O)CCN2CCOCC2)CC[C@]1(C)O`, the cytotoxicity at 10 µM is -0.51%. The result for `O=C(O)c1cc(C=Cc2cccc3ccccc23)ncn1` reads -12.1%; that for `CS(=O)(=O)CCSc1nnc(Cc2ccccc2F)o1`, 0.313%. For the compound `Cc1nc(CNCC2CCCN2c2cccnn2)oc1C` (stereo not drawn), the cytotoxicity at 10 µM was -3.31%. Take `Cc1cccc(N2CCC3(CCCN(C(=O)c4cccnc4)C3)CC2)n1`: the cytotoxicity at 10 µM came to 3.77%.

Turning to `CCCN1CCC(c2cc(CCOc3ccc(C(F)(F)F)cc3)[nH]n2)C1` (stereo not drawn), the cytotoxicity at 10 µM was -3.58%. Consider `COCCC(=O)Nc1ccnn1-c1ccccc1`, for which the cytotoxicity at 10 µM is -2.55%.

As to `Cc1[nH]c2c(F)cccc2c1CC(=O)NCCCNc1cccnc1`, the cytotoxicity at 10 µM worked out at 1.56%. As for `CCCN1C[C@H](NC(=O)c2cc(C)no2)[C@@H](c2ccc(OC)cc2)C1`, the cytotoxicity at 10 µM is -27.3%.

Consider `c1cc(CN2CCCCC2)cc(NCc2cc[nH]n2)c1`, for which the cytotoxicity at 10 µM is -6.05%.

For the compound `Cc1ccccc1C(N)c1ccncc1` (stereo not drawn), the cytotoxicity at 10 µM was -0.871%. Turning to `CSCCCNC(=O)C(c1ccccc1C)N(C)C` (stereo not drawn), the cytotoxicity at 10 µM was 4.68%. With `Cc1nnc(CNC(=O)CC2CCc3ccccc32)o1` (stereo not drawn), the cytotoxicity at 10 µM is 1.58%. The result for `O=C(NCc1cn2c(n1)CN(Cc1cccnc1)CC2)C1CCC1` reads 6.76%; that for `CCn1cnnc1C1CCN(C(=O)c2cc3c(s2)CCC3)CC1`, -8.93%. The result for `CCOCCNCC1CCN(CCO)CC1` reads -1.46%; that for `COc1ccc(C[C@H]2CN(c3cc(OC)ncn3)CC[C@H]2OC)cc1`, 54.5%; that for `Cc1oncc1C(=O)N1CCC2(CC1)C(c1cnn(C)c1)CC(=O)N2C` (stereo not drawn), -75.6%.

Turning to `O=C1NCCCCC1NC(=O)C1(c2ccc3c(c2)OCCO3)CCCC1` (stereo not drawn), the cytotoxicity at 10 µM stood at 0.969%. For the compound `CN1CCN(C2COC3(CCN(c4ccc(C#N)cc4)CC3)C2)CC1` (stereo not drawn), the cytotoxicity at 10 µM came to 8.95%. Take `Cc1cccn2cc(CC(=O)N3CCCC(n4cncn4)C3)nc12` (stereo not drawn): the cytotoxicity at 10 µM is -7.31%. The result for `CN1CCC2(CC1)CN(Cc1ccc(C3CCCCO3)o1)CCCN2C` (stereo not drawn) reads -5.35%; that for `CCN1C(=O)C[C@@H]2[C@@H]1CCN2S(=O)(=O)c1ccccc1`, 2.55%; that for `Cc1ccc(-c2nc(CNC(C)CCO)[nH]c2-c2ccccn2)cc1` (stereo not drawn), -6.78%. The result for `O=C(O)c1nnn(-c2ccccc2)c1-c1ccncc1` reads 2.33%; that for `CN(C)C(=O)CC1CC2(CCN(Cc3ccco3)CC2)c2ccccc21` (stereo not drawn), -11.3%; that for `CN(Cc1ccccc1)C(=O)c1nc(S(C)(=O)=O)n2ccccc12`, -7.36%. In the case of `NC(=O)c1cnn2c1NCC(CNC1(c3ccccc3)CCC1)C2` (stereo not drawn), the cytotoxicity at 10 µM was -8.84%. The result for `Cc1ccc2nc(C)cc(C(=O)N[C@H]3COC[C@@H]3N3CCOCC3)c2c1` reads -42.2%; that for `O=C(NCc1cccnc1)c1cn(CCc2ccccc2)nn1`, 4.39%; that for `CC1CCN(C(=O)c2sccc2-n2cnnn2)CC1`, 9.33%. For `CN(C)S(=O)(=O)N1CCC2(CC1)CC(OCC1CC1)CO2` (stereo not drawn), the cytotoxicity at 10 µM was -2.37%.

For `CN(C(=O)CCNC(=O)NC1CCCCC1)c1ccccc1`, the cytotoxicity at 10 µM is -0.575%.

For `O=C(CCc1nnc(-c2ccccc2)o1)N1CCN(CC2CC2)CC1`, the cytotoxicity at 10 µM is -13.7%. With `CC(=O)Oc1ccnc(C(F)(F)F)c1C(C)=O`, the cytotoxicity at 10 µM was -11.4%. With `Cc1ccccc1OCC1CCCN(C(=O)CNC(=O)N(C)C)C1` (stereo not drawn), the cytotoxicity at 10 µM is -4.46%. With `COc1ccc(CN[C@@H]2CO[C@H](CNC(=O)N3CCOCC3)[C@H]2O)cc1`, the cytotoxicity at 10 µM was -1.57%.

Consider `Cc1nnc(CN(C)CC(=O)NCCc2ccc(F)cc2)n1C`, for which the cytotoxicity at 10 µM was 2.25%. Turning to `Cc1ccc(-c2nnc(CCC(=O)N3CCCC3c3ccc[nH]3)o2)cc1` (stereo not drawn), the cytotoxicity at 10 µM was -1.31%.

As for `O=C(Nc1ccc(Br)cc1F)c1ccc(N2CCCCC2)nn1`, the cytotoxicity at 10 µM is 1.16%.

Turning to `CN(C)CCOCC1CN(Cc2ccncc2)Cc2nnn(C)c21` (stereo not drawn), the cytotoxicity at 10 µM came out at 3.66%. `CS(=O)(=O)c1cccc2c1CCCN2C(=O)Cc1cccc(F)c1`: the cytotoxicity at 10 µM stood at 8.14%. For the compound `Cc1ccnn1CCC(=O)N1CCCC[C@@]2(C)[C@@H]1CCC(=O)N2C`, the cytotoxicity at 10 µM is 3.38%. Regarding `CN1CCC2(CC1)CN(C(=O)c1cccc3cccnc13)CCN2C`, the cytotoxicity at 10 µM is 1.54%. Take `COc1ccc(C(=O)NCCC(N)=O)c(I)c1`: the cytotoxicity at 10 µM amounted to 9.34%. The result for `CC1CCN(C(=O)C2CCN(c3ccc(Cl)cc3C#N)CC2)CC1` reads 11.8%; that for `CC(C)N(CC(N)=O)Cc1csc(COc2ccc(F)cc2)n1`, 33.9%; that for `Cc1n[nH]c(-c2ccc(NC(=O)C(C)N3CCN(C)CC3)cc2)n1` (stereo not drawn), 6.03%. The result for `NC1CCC(n2cc(C(=O)NC3COc4ccccc43)nn2)CC1` (stereo not drawn) reads -4.8%.

Take `Fc1ccccc1OCCN1CCCCC1Cn1cncn1` (stereo not drawn): the cytotoxicity at 10 µM was -18.9%. Take `Cc1cc(C(O)CCNC(=O)c2ccc(Cl)s2)c(C)o1` (stereo not drawn): the cytotoxicity at 10 µM is -1.22%. `NC(=O)c1cccc(CNC(=O)NCCOc2ccc(F)c(F)c2)c1`: the cytotoxicity at 10 µM was found to be 9.77%. On to `Cn1c2ncccc2c(=O)n1CC(=O)NCCc1c(F)cccc1F`, for which the cytotoxicity at 10 µM is -5.33%. Turning to `CCS(=O)(=O)N1Cc2ncn(CC3CC3)c2C(COCC2CC2)C1` (stereo not drawn), the cytotoxicity at 10 µM was determined as 0.822%. With `CC(C)(C)OC(=O)N1CCCN1C(=O)c1cccc(F)c1F`, the cytotoxicity at 10 µM is -10.3%.

Turning to `c1cnc(N2C[C@H]3CCN(CC4CC4)C[C@H]3C2)cn1`, the cytotoxicity at 10 µM is -108%. On to `Cc1ccc(-c2nnc(CNC(=O)c3cccnc3)o2)cn1`, for which the cytotoxicity at 10 µM was -2.72%. On to `CC(C)(C)c1cc(=O)n2c(n1)SCC(C(=O)NCc1ccccn1)C2` (stereo not drawn), for which the cytotoxicity at 10 µM is -6.88%. The result for `NC(=O)Cn1c(CO)cnc1SCc1ccccc1Cl` reads 0.252%; that for `Cc1noc(C)c1CN1CCO[C@H]2CN(C(=O)C3CCOCC3)C[C@H]21`, 0.845%; that for `CN(C)C(=O)CN1C[C@H]2CCN(C(=O)c3ccncc3)CC[C@H]2S1(=O)=O`, -1.55%.

For the compound `Cc1cc(-c2cnn(CCNC(=O)c3cc[nH]n3)c2C2CC2)on1`, the cytotoxicity at 10 µM is -13.6%. Consider `CC(NC(=O)CSCC(N)=O)c1ccc(Oc2ccccc2)cc1` (stereo not drawn), for which the cytotoxicity at 10 µM was 2.98%. Turning to `O=c1n(CCSCc2ccccc2Cl)nc2ccccn12`, the cytotoxicity at 10 µM is -7.68%.

On to `CC(C)N(C)S(=O)(=O)c1ccc2c(c1)CCN(C(=O)c1cnccn1)C2`, for which the cytotoxicity at 10 µM was -6.17%.

In the case of `O=c1c2cc3c(cc2nnn1Cc1ccccc1)OCCO3`, the cytotoxicity at 10 µM was 7.38%. Turning to `CCN1CCN(c2ccc(CNC(=O)c3cnn(C)c3C)cn2)CC1`, the cytotoxicity at 10 µM is -11.1%. The result for `COc1ncccc1CNC(=O)c1cccnc1O` reads -4.02%; that for `COc1cc(CN2CCCC2)ccc1OC12CCCN(CC1)C2` (stereo not drawn), -2.87%; that for `Cn1ccnc1CN1CCC2(CC1)COC2`, 6.81%. The result for `O=C(NC1CCN(c2cccc(OC(F)(F)F)c2)C1=O)C1CC1` (stereo not drawn) reads 19.2%; that for `COCCN1CCCCC12CC(=O)N(c1cccc(C#N)c1)C2` (stereo not drawn), -102%; that for `Cc1ncsc1C(=O)NCC1SCCc2ccccc21` (stereo not drawn), -8.21%. On to `COc1cc(CNC(c2ccccc2)c2nccn2C)cc(OC)c1` (stereo not drawn), for which the cytotoxicity at 10 µM is -6.69%. Take `COCCOCC(=O)NCc1ccc(N(C)C)nc1`: the cytotoxicity at 10 µM amounted to 8.87%.

As to `Cc1ccc(F)cc1NC(=O)C1CCCN1C(=O)C(C)C` (stereo not drawn), the cytotoxicity at 10 µM was -4.93%. For `CC(Cn1cccn1)NC(=O)Nc1nnc(C2CC2)s1` (stereo not drawn), the cytotoxicity at 10 µM was -1.71%.

The values are drawn from ChEMBL document CHEMBL4513216, “Probing the Open Global Health Chemical Diversity Library for Multistage-Active Starting Points for Next-Generation Antimalarials” (ACS Infect Dis, 2020).
